{"source": "paper PMC3184254", "about": "(Nature Chemical Biology, 2011)", "key": {"SUV39H2": {"molecular_target": "SUV39H2 (Homo sapiens, UniProt Q9H5I1)", "sequence (Q9H5I1 whole entry, species assumed)": "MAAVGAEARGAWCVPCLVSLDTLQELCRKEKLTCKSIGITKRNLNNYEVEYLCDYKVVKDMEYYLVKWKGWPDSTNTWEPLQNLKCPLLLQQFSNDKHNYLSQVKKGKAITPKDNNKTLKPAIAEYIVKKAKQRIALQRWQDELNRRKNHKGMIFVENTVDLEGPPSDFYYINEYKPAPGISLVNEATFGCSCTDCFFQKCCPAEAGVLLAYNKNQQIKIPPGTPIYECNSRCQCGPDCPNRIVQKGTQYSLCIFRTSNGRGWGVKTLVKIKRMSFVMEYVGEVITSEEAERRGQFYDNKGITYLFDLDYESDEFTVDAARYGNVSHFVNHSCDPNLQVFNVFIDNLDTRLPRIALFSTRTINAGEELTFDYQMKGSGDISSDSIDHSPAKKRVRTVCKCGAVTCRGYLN", "test": "SAHH-coupled assay, SUV39H2", "assay_type": "biochemical", "procedure,_shortened": "(§1)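 A fluorescence-based coupled assay used S-adenosyl-L-homocysteine hydrolase to follow conversion of cofactor SAM to SAH by the methyltransferase. IC50 values are the average of at least two separate experiments.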"}, "SETD7": {"molecular_target": "T1, SETD7 (Homo sapiens, UniProt Q8WTS6)", "T1 sequence (Q8WTS6 1-366)": "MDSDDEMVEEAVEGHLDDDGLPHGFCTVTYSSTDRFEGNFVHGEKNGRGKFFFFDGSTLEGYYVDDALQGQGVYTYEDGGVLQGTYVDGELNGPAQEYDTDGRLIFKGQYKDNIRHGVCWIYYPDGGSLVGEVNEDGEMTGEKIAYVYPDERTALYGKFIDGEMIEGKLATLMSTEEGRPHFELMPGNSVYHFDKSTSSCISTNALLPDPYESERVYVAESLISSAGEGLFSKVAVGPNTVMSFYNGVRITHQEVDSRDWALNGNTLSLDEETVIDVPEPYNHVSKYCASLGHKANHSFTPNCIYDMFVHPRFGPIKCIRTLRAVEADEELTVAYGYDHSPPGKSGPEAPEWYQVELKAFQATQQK", "test": "SAHH-coupled assay, SETD7", "assay_type": "biochemical", "procedure,_shortened": "as §1"}, "SETD8": {"molecular_target": "T2, SETD8 (Homo sapiens, UniProt Q9NQR1)", "T2 sequence (Q9NQR1 1-393)": "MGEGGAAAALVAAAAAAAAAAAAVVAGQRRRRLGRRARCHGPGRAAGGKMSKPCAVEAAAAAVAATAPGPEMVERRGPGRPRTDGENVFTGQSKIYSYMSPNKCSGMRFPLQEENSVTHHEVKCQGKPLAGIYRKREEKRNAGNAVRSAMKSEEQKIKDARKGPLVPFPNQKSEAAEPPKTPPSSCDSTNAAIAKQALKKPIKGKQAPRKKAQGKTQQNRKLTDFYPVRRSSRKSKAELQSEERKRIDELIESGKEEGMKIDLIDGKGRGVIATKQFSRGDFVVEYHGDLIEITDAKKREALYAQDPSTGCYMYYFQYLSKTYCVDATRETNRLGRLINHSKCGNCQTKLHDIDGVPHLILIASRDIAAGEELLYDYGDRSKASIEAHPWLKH", "test": "SAHH-coupled assay, SETD8", "assay_type": "biochemical", "procedure,_shortened": "as §1"}, "PRMT1": {"molecular_target": "PRMT1 (Homo sapiens, UniProt Q99873)", "sequence (Q99873 whole entry, species assumed)": "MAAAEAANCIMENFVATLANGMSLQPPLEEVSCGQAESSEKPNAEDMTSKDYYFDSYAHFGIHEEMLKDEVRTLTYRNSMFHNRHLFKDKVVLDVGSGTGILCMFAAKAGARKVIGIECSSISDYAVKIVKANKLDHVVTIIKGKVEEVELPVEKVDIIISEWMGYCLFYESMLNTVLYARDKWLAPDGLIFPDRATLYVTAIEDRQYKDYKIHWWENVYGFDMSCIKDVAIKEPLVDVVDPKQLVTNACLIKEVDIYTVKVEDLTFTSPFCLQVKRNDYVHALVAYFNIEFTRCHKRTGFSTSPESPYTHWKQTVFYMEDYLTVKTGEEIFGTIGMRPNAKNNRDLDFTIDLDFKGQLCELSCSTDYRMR", "test": "BPS Bioscience assay, PRMT1", "assay_type": "biochemical"}, "PRMT3": {"molecular_target": "PRMT3 (Homo sapiens, UniProt O60678)", "sequence (O60678 whole entry, species assumed)": "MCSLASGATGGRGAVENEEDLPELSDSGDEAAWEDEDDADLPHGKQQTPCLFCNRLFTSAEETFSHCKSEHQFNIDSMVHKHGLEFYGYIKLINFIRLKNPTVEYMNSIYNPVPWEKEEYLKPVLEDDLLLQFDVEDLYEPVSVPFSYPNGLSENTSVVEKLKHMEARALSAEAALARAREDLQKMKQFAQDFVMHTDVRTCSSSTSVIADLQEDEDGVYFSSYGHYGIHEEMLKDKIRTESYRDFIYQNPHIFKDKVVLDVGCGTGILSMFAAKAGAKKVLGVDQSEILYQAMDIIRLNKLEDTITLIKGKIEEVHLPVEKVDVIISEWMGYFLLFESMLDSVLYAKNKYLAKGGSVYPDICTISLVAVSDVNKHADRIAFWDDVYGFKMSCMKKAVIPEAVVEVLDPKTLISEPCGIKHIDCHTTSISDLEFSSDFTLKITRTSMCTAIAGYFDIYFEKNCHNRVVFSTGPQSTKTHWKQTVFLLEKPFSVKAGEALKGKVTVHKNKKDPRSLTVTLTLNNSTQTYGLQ", "test": "SAHH-coupled assay, PRMT3", "assay_type": "biochemical", "procedure,_shortened": "as §1"}, "JMJD2E": {"molecular_target": "JMJD2E (Homo sapiens, UniProt B2RXH2)", "sequence (B2RXH2 whole entry)": "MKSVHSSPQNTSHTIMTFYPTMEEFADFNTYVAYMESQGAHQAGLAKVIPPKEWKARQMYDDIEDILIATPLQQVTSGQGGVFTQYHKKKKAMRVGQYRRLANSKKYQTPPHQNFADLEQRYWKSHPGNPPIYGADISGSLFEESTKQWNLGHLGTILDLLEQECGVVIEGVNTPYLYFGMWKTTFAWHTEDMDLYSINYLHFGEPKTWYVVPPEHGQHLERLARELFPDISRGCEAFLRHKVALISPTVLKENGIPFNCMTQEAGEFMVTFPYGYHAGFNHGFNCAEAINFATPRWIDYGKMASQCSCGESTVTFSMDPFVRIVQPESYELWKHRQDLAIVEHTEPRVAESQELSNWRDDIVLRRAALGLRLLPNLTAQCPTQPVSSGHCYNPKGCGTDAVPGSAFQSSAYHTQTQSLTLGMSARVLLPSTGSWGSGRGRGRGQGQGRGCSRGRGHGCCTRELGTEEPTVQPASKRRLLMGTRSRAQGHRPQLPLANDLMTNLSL", "test": "Alphascreen assay, JMJD2E", "assay_type": "biochemical"}, "[1]": {"tested_on": "26 out of 29 targets in the Ricerca Selectivity Panel", "test": "Ricerca Selectivity Panel", "assay_type": "binding", "details": "at 1 μM"}, "adrenergic α1B receptor": {"molecular_target": "adrenergic α1B receptor (Rattus norvegicus, UniProt P15823)", "sequence (P15823 whole entry)": "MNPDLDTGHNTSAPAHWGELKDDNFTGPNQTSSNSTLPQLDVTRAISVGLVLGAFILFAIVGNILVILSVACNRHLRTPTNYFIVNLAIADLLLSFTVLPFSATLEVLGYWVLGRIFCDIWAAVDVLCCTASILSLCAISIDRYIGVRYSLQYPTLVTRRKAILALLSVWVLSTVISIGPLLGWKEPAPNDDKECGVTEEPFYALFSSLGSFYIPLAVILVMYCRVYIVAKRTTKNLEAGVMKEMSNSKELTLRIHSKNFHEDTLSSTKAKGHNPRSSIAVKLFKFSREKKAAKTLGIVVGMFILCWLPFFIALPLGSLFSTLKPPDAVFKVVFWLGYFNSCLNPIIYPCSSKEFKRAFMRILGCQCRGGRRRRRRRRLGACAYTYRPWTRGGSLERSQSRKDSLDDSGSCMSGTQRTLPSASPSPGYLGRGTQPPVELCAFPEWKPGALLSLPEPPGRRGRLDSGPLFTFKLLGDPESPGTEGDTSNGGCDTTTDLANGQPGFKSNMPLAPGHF", "test": "Ricerca Selectivity Panel, adrenergic α1B", "assay_type": "binding"}, "[2]": {"tested_on": "45 targets, including 36 GPCRs", "test": "NIMH Psychoactive Drug Screen Program Selectivity Panel", "assay_type": "binding", "details": "at 1 μM"}, "M1, M2 and M4": {"tested_on": "M1, M2 and M4", "test": "M1, M2 and M4 functional assays", "assay_type": "cell-based"}, "[3]": {"test": "Solution stability by 1H NMR and LC-MS", "assay_type": "physicochemical", "details": "10 mM in deuterated DMSO and deuterated H2O (90:10), room temperature, 4 weeks"}, "[4]": {"test": "Stability in cell media with or without cells", "assay_type": "in vitro ADME", "details": "with or without MCF7, U2OS or H1299 cells, two types of cell media, 65 h"}, "[5]": {"test": "Mouse drug metabolism and pharmacokinetic studies", "assay_type": "in vivo", "details": "intravenous, oral or intraperitoneal administration"}, "[6]": {"tested_on": "H3K9me2 levels in PC3 cells", "test": "H3K9me2 in-cell western, PC3", "assay_type": "cell-based", "details": "Homo sapiens, PC-3, read-out: IC50 for reduction of H3K9me2 levels"}, "[7]": {"tested_on": "H3K9me2 levels in breast, prostate, colon carcinomas and normal fibroblast cells", "test": "H3K9me2 in-cell western, tumor and normal cell lines", "assay_type": "cell-based, human"}, "MDA-MB-231 cells": {"tested_on": "MDA-MB-231 cells", "test": "Clonogenicity assay, MDA-MB-231", "assay_type": "cell-based, human"}, "[8]": {"tested_on": "histone marks in MDA-MB-231 cells", "test": "Quantitative MS analysis of histone modifications", "assay_type": "cell-based, human", "details": "1 μM for 48 h", "procedure,_shortened": "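MDA-MB-231 cells were treated at 1 µM for 48 h. Histones were acid-extracted, derivatized with propionic anhydride and digested with trypsin. Mock and treated samples carried D0 or D5 propionyl labels. Peptides were analysed by LC-MS/MS on an Orbitrap, with all data manually verified.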"}, "[9]": {"tested_on": "H3K9me2 levels in MCF7 cells", "test": "H3K9me2 inhibition, MCF7", "assay_type": "cell-based", "details": "Homo sapiens, MCF7, read-out: IC90 for H3K9me2 inhibition"}, "[10]": {"tested_on": "DNA methylation on chr3 and chrX in MCF7 cells", "test": "DNA methylation microarray analysis, MCF7", "assay_type": "cell-based, human", "details": "14 d at 70 or 320 nM"}, "[11]": {"tested_on": "H3K9me2 at EGFP provirus and MAGEA2 promoter in mES cells", "test": "ChIP of H3K9me2 in mES cells", "assay_type": "cell-based, mouse", "details": "500 nM for 3 or 7 d"}}, "note": "Like-named read-outs stand apart in the source and are kept apart here.", "data": [{"compound": "COc1cc2c(NC3CCN(C(C)C)CC3)nc(C3CCCCC3)nc2cc1OCCCN1CCCC1", "note": "[UNC0638]", "values": [{"measurement": "IC50", "setting": "SUV39H2", "result": "> 10", "unit": "µM"}, {"measurement": "IC50", "setting": "SUV39H2; SAHH-coupled assay", "result": "inactive"}, {"measurement": "IC50", "setting": "SETD7", "result": "> 10", "unit": "µM"}, {"measurement": "IC50", "setting": "SETD7; SAHH-coupled assay", "result": "inactive"}, {"measurement": "IC50", "setting": "SETD8", "result": "> 10", "unit": "µM"}, {"measurement": "IC50", "setting": "SETD8; SAHH-coupled assay", "result": "inactive"}, {"measurement": "IC50", "setting": "PRMT1", "result": "> 10", "unit": "µM"}, {"measurement": "IC50", "setting": "PRMT1; assay results from BPS Bioscience", "result": "inactive"}, {"measurement": "IC50", "setting": "PRMT3", "result": "> 10", "unit": "µM"}, {"measurement": "IC50", "setting": "PRMT3; SAHH-coupled assay", "result": "inactive"}, {"measurement": "IC50", "setting": "JMJD2E", "result": 4.5, "unit": "µM"}, {"measurement": "inhibition", "setting": "[1]", "result": "< 30", "unit": "%"}, {"measurement": "inhibition at 1 µM", "setting": "adrenergic α1B receptor", "result": 69, "unit": "%"}, {"measurement": "inhibition", "setting": "[2]; against 6 targets in the panel", "result": "> 50", "unit": "%"}, {"measurement": "inhibition", "setting": "[2]; against 39 targets in the panel", "result": "< 50", "unit": "%"}, {"measurement": "agonist activity", "setting": "M1, M2 and M4", "result": "no agonist activity"}, {"measurement": "stability in solution", "setting": "[3]", "result": "stable"}, {"measurement": "stability in cell media", "setting": "[4]", "result": "did not produce degradation products"}, {"measurement": "clearance", "setting": "[5]", "result": "high"}, {"measurement": "half-life", "setting": "[5]", "result": "short"}, {"measurement": "volume distribution", "setting": "[5]", "result": "high"}, {"measurement": "IC50", "setting": "[6]", "result": 0.059, "unit": "µM"}, {"measurement": "IC50", "setting": "[7]; Homo sapiens, Fibroblast, read-out: potency in reducing H3K9me2 levels", "result": "0.048 to 0.238", "unit": "µM"}, {"measurement": "reduction of H3K9me2 levels", "setting": "[7]; at 250 nM, variety of cell lines", "result": "60–80%"}, {"measurement": "clonogenicity", "setting": "MDA-MB-231 cells", "result": "much less effect"}, {"measurement": "levels of H3K9me2 by quantitative MS", "setting": "[8]", "result": "considerably lower"}, {"measurement": "levels of H3K9me3 by quantitative MS", "setting": "[8]", "result": "remained constant"}, {"measurement": "levels of H3K14ac by quantitative MS", "setting": "[8]", "result": "doubled"}, {"measurement": "IC90", "setting": "[9]", "result": 0.32, "unit": "µM"}, {"measurement": "total levels of DNA methylation on chr3 and chrX", "setting": "[10]", "result": "not altered"}, {"measurement": "H3K9me2 at EGFP provirus and MAGEA2 promoter (ChIP)", "setting": "[11]", "result": "decreased H3K9me2 at both targets by day 3"}]}]}
